Values after ≈ are worked out from the molar mass of the structure shown.
Legend:
[1] = system: CCRF-CEM; experiment: Inhibitory concentration required to reduce the growth of human CEM cells by 50%; type: functional, cell-based
Outline: (§1)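 Cytostatic assay. The value is the concentration that reduces the growth (viability) of the cells by 50%.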

[2] = system: Cytomegalovirus; experiment: Inhibitory concentration against CMV strain AD169 in human embryonic lung (HEL) cell culture; type: functional; conditions: Human betaherpesvirus 5
Outline: (§2)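 Plaque-reduction assay in human embryonic lung (HEL) cells grown in 96-well trays. The value is the concentration that reduces virus plaque formation by 50%. Single representative experiment.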

[3] = system: Cytomegalovirus; experiment: Inhibitory concentration against CMV strain Davis in human embryonic lung (HEL) cell culture; type: functional; conditions: Human betaherpesvirus 5; outline: as §2
[4] = system: FM3A; experiment: Inhibitory concentration required to reduce the growth of murine FM3A cells by 50%; type: functional, cell-based; conditions: Mus musculus; outline: as §1
[5] = system: Human alphaherpesvirus 1; experiment: Inhibitory concentration against HSV type 1 strain F in human embryonic skin muscle (ESM) fibroblast cell culture; type: functional
Outline: (§3)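 Assay in human embryonic skin-muscle (ESM) cells grown in 96-well trays. The value is the concentration that reduces virus-induced cytopathicity by 50%. Single representative experiment.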

[6] = system: Human alphaherpesvirus 1; experiment: Inhibitory concentration against HSV type 1 strain KOS in human embryonic skin muscle (ESM) fibroblast cell culture; type: functional
[7] = system: Human alphaherpesvirus 1; experiment: Inhibitory concentration against HSV type 1 strain Mc Intyre in human embryonic skin muscle (ESM) fibroblast cell culture; type: functional; outline: as §3
[8] = system: Human alphaherpesvirus 2; experiment: Inhibitory concentration against HSV type 2 strain 196 in human embryonic skin muscle (ESM) fibroblast cell culture; type: functional; outline: as §3
[9] = system: Human alphaherpesvirus 2; experiment: Inhibitory concentration against HSV type 2 strain G in human embryonic skin muscle (ESM) fibroblast cell culture; type: functional; outline: as §3
[10] = system: Human alphaherpesvirus 2; experiment: Inhibitory concentration against HSV type 2 strain Lyons in human embryonic skin muscle (ESM) fibroblast cell culture; type: functional; outline: as §3
[11] = system: HEL; experiment: Inhibitory concentration required to inhibit cell growth by 50% in human embryonic lung (HEL) cell culture; type: functional
Outline: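 Uninfected HEL cells grown in 96-well trays. The value is the concentration that reduces cell growth by 50%. Single representative experiment.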

[12] = system: Human alphaherpesvirus 3; experiment: (§4) Inhibitory concentration against TK-VZV strain YS-R in human embryonic lung (HEL) cell culture; type: functional; outline: as §2
[13] = system: L1210; experiment: Inhibitory concentration required to reduce the growth of murine L1210 cells by 50%; type: functional, cell-based; conditions: Mus musculus; outline: as §1
[14] = system: MT4; experiment: Inhibitory concentration required to reduce the growth of human MT-4 cells by 50%; type: functional, cell-based; outline: as §1
[15] = system: MOLT-4; experiment: Inhibitory concentration required to reduce the growth of human MOLT-4 cells by 50%; type: functional, cell-based; outline: as §1
[16] = system: Human alphaherpesvirus 1; experiment: Inhibitory concentration against TK-HSV type 1 strain B2006 in human embryonic skin muscle (ESM) fibroblast cell culture; type: functional; outline: as §3
[17] = system: Vesicular stomatitis virus; experiment: Inhibitory concentration against VSV in human embryonic skin muscle (ESM) fibroblast cell culture; type: functional
[18] = system: Vaccinia virus; experiment: Inhibitory concentration against VV in human embryonic skin muscle (ESM) fibroblast cell culture; type: functional; conditions: Orthopoxvirus vaccinia
[19] = system: Human alphaherpesvirus 3; experiment: Inhibitory concentration against VZV strain YS in human embryonic lung (HEL) cell culture; type: functional
[20] = system: Human immunodeficiency virus 1; experiment: Inhibitory concentration required to achieve 50% protection of MT-4 cells against cytopathicity of […]; type: functional, organism-based; conditions: Human immunodeficiency virus 1, MT4
Outline: (§5)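 MT-4 cells infected with HIV-1 (strain III_B) or HIV-2 (strain ROD). The value is the concentration that protects the cells from virus cytopathicity by 50%.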

[21] = system: Human alphaherpesvirus 3; experiment: Inhibitory concentration against VZV strain OKA in human embryonic lung (HEL) cell culture; type: functional
[22] = system: ESM; experiment: Inhibitory concentration required for morphologic alteration in normal cell in human embryonic skin muscle (ESM) fibroblast cell culture; type: functional
Outline: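 Uninfected ESM cells in 96-well trays, examined under the microscope. The value is the minimal concentration that causes a detectable change in normal cell morphology. Tested up to 400 μg/mL. Single representative experiment.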

[23] = system: Human alphaherpesvirus 3; experiment: Inhibitory concentration against TK-VZV strain 07-1 in human embryonic lung (HEL) cell culture; type: functional
[24] = system: Human immunodeficiency virus 2; experiment: Inhibitory concentration required to achieve 50% protection of MT-4 cells against cytopathicity of […]; type: functional, organism-based; conditions: Human immunodeficiency virus 2, MT4; outline: as §5
[25] = system: Human alphaherpesvirus 3; experiment: as §4; type: functional; remark: listed apart in the source

SMILES	IC50 [1] [mg/L]	MIC [2] [mg/L]	MIC [3] [mg/L]	IC50 [4] [mg/L]	MIC [5] [mg/L]	MIC [6] [mg/L]	MIC [7] [mg/L]	MIC [8] [mg/L]	MIC [9] [mg/L]	MIC [10] [mg/L]	MIC [11] [mg/L]	IC50 [13] [mg/L]	MIC [16] [mg/L]	MIC [17] [mg/L]	MIC [18] [mg/L]	MIC [19] [mg/L]	MIC [21] [mg/L]	MIC [22] [mg/L]	MIC [23] [mg/L]	MIC [25] [mg/L]	other results
Nc1ncnc2c1ncn2[C@@H]1CO[C@H](CO)[C@@H](O)C1	> 100	> 10	> 10	97.5 (≈ 368 µM)	4 (≈ 15.1 µM)	7 (≈ 26.4 µM)	20 (≈ 75.4 µM)	0.04 (≈ 0.151 µM)	7 (≈ 26.4 µM)	1 (≈ 3.77 µM)	> 50	> 100	150 (≈ 565 µM)	> 200	40 (≈ 151 µM)	4 (≈ 15.1 µM)	4 (≈ 15.1 µM)	> 400	10 (≈ 37.7 µM)	–	MIC [12]: 3.2 mg/L (≈ 12.1 µM); IC50 [14]: 12.5 mg/L (≈ 47.1 µM); IC50 [15]: > 100 mg/L; IC50 [20]: > 4 mg/L; IC50 [24]: > 4 mg/L
Nc1ccn(C2COC(CO)C(O)C2)c(=O)n1 (stereo not drawn)	1.4 (≈ 5.8 µM)	0.64 (≈ 2.65 µM)	0.75 (≈ 3.11 µM)	28 (≈ 116 µM)	1 (≈ 4.15 µM)	0.7 (≈ 2.9 µM)	2 (≈ 8.29 µM)	0.02 (≈ 0.0829 µM)	0.04 (≈ 0.166 µM)	0.02 (≈ 0.0829 µM)	2 (≈ 8.29 µM)	29 (≈ 120 µM)	4 (≈ 16.6 µM)	> 400	2 (≈ 8.29 µM)	0.27 (≈ 1.12 µM)	0.04 (≈ 0.166 µM)	> 400	0.75 (≈ 3.11 µM)	0.64 (≈ 2.65 µM)	IC50 [14]: 1.1 mg/L (≈ 4.56 µM); IC50 [15]: 0.87 mg/L (≈ 3.61 µM); IC50 [20]: > 0.8 mg/L; IC50 [24]: > 0.8 mg/L
Cc1cn(C2COC(CO)C(O)C2)c(=O)[nH]c1=O (stereo not drawn)	> 100	> 10	> 10	> 100	40 (≈ 156 µM)	40 (≈ 156 µM)	7 (≈ 27.3 µM)	40 (≈ 156 µM)	150 (≈ 585 µM)	20 (≈ 78 µM)	> 50	> 100	> 400	> 400	> 400	> 100	> 100	> 400	> 100	100 (≈ 390 µM)	IC50 [14]: > 100 mg/L; IC50 [15]: > 100 mg/L; IC50 [20]: 36 mg/L (≈ 140 µM); IC50 [24]: > 100 mg/L
Nc1nc(O)c2ncn([C@@H]3CO[C@H](CO)[C@@H](O)C3)c2n1	21 (≈ 74.7 µM)	1.5 (≈ 5.33 µM)	1.2 (≈ 4.27 µM)	12.3 (≈ 43.7 µM)	0.2 (≈ 0.711 µM)	0.2 (≈ 0.711 µM)	0.7 (≈ 2.49 µM)	0.02 (≈ 0.0711 µM)	0.1 (≈ 0.356 µM)	0.01 (≈ 0.0356 µM)	20 (≈ 71.1 µM)	5.4 (≈ 19.2 µM)	20 (≈ 71.1 µM)	> 2	7 (≈ 24.9 µM)	0.1 (≈ 0.356 µM)	0.9 (≈ 3.2 µM)	> 400	4 (≈ 14.2 µM)	2.8 (≈ 9.95 µM)	IC50 [14]: 21 mg/L (≈ 74.7 µM); IC50 [15]: 14 mg/L (≈ 49.8 µM); IC50 [20]: > 4 mg/L; IC50 [24]: > 4 mg/L
O=c1[nH]c(=O)n(C2COC(CO)C(O)C2)cc1I (stereo not drawn)	> 100	> 10	> 10	> 100	0.07 (≈ 0.19 µM)	0.07 (≈ 0.19 µM)	0.07 (≈ 0.19 µM)	0.07 (≈ 0.19 µM)	0.07 (≈ 0.19 µM)	0.07 (≈ 0.19 µM)	> 50	> 100	> 200	> 200	> 200	> 100	> 100	> 400	> 100	> 100	IC50 [14]: > 100 mg/L; IC50 [15]: > 100 mg/L; IC50 [20]: > 100 mg/L; IC50 [24]: > 100 mg/L
Nc1nc2c(ncn2COCCO)c(=O)[nH]1 [ACYCLOVIR]	–	–	–	–	0.4 (≈ 1.78 µM)	0.02 (≈ 0.0888 µM)	0.7 (≈ 3.11 µM)	2 (≈ 8.88 µM)	0.02 (≈ 0.0888 µM)	0.7 (≈ 3.11 µM)	> 200	–	70 (≈ 311 µM)	> 400	> 400	–	–	–	–	–	–
O=c1[nH]c(=O)n([C@H]2C[C@H](O)[C@@H](CO)O2)cc1/C=C/Br [BRIVUDINE]	–	> 100	> 100	–	0.004 (≈ 0.012 µM)	0.004 (≈ 0.012 µM)	0.02 (≈ 0.06 µM)	300 (≈ 901 µM)	10 (≈ 30 µM)	70 (≈ 210 µM)	> 200	–	> 400	> 200	2 (≈ 6 µM)	0.0015 (≈ 0.0045 µM)	0.0007 (≈ 0.0021 µM)	> 400	8 (≈ 24 µM)	30 (≈ 90.1 µM)	–
Nc1nc2c(ncn2COC(CO)CO)c(=O)[nH]1 [GANCICLOVIR]	–	3 (≈ 11.8 µM)	6.2 (≈ 24.3 µM)	–	0.007 (≈ 0.0274 µM)	0.004 (≈ 0.0157 µM)	0.001 (≈ 0.00392 µM)	0.02 (≈ 0.0784 µM)	0.004 (≈ 0.0157 µM)	0.02 (≈ 0.0784 µM)	85 (≈ 333 µM)	–	2 (≈ 7.84 µM)	> 400	70 (≈ 274 µM)	0.072 (≈ 0.282 µM)	0.02 (≈ 0.0784 µM)	–	0.1 (≈ 0.392 µM)	0.9 (≈ 3.53 µM)	–
O=c1[nH]c(=O)n([C@H]2C[C@H](O)[C@@H](CO)O2)cc1I [IDOXURIDINE]	–	–	–	–	0.2 (≈ 0.565 µM)	0.2 (≈ 0.565 µM)	1 (≈ 2.82 µM)	0.2 (≈ 0.565 µM)	0.2 (≈ 0.565 µM)	0.2 (≈ 0.565 µM)	> 50	–	70 (≈ 198 µM)	> 400	0.7 (≈ 1.98 µM)	0.4 (≈ 1.13 µM)	0.17 (≈ 0.48 µM)	> 400	4 (≈ 11.3 µM)	4 (≈ 11.3 µM)	–
